Active and inactive are the calls of the source. The rule behind the calls is not given here.
Columns and labels:
[1] = target: T1, Quinolone resistance protein NorA (Staphylococcus aureus) (UniProt P0A0J7); experiment: Inhibition of Staphylococcus aureus SA-1199B NorA expressed in Escherichia coli DH10B assessed as inhibition of Hoechst 33342 dye efflux at 10 uM by spectrofluorometric analysis in presence of 50 uM Mg2+
T1 sequence (whole entry): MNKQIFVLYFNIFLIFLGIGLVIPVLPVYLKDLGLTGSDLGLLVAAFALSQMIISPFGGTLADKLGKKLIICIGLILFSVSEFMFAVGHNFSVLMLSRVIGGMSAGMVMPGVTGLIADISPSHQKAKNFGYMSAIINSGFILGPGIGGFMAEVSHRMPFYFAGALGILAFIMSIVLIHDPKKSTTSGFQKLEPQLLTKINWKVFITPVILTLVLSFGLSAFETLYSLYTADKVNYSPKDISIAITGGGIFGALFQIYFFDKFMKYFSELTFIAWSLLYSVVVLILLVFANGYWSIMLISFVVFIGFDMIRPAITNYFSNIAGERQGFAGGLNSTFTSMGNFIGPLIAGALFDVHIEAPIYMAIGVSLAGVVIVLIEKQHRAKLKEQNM
Outline: (§1)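 Everted membrane vesicles from E. coli DH10B carrying pTrcHis2C-norA, made by French press with 0.1 mM PMSF and 0.1 mg/mL DNase; pTrc99A vesicles serve as control. Vesicles at 80 µg protein/mL in 50 mM potassium HEPES, 8.5 mM NaCl, 2 mM MgCl₂, pH 7.2. Hoechst 33342 added, then Mg²⁺-ATP to energise, inhibitor at 150–160 s.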

[2] = target: T1, Quinolone resistance protein NorA (Staphylococcus aureus); experiment: Inhibition of Staphylococcus aureus SA-1199B NorA expressed in Escherichia coli DH10B assessed as inhibition of Hoechst 33342 dye efflux at 10 uM after 150 to 160 secs by spectrofluorometric analysis in presence of 50 uM Mg2+; outline: as §1

## CC(C)[C@@H]1NC(=O)[C@H](C)OC(=O)[C@@H](C(C)C)NC(=O)[C@@H](C(C)C)OC(=O)[C@H](C(C)C)NC(=O)[C@H](C)OC(=O)[C@@H](C(C)C)NC(=O)[C@@H](C(C)C)OC(=O)[C@H](C(C)C)NC(=O)[C@H](C)OC(=O)[C@@H](C(C)C)NC(=O)[C@@H](C(C)C)OC1=O
[1]
  inhibition: Active
[2]
  inhibition: Active

Source: ChEMBL document CHEMBL2157969, “Chalcone inhibitors of the NorA efflux pump in Staphylococcus aureus whole cells and enriched everted membrane vesicles” (Bioorg Med Chem, 2012)
